This note sets out measurements from ChEMBL document CHEMBL4732196, “Structural optimization towards promising β-methyl-4-acrylamido quinoline derivatives as PI3K/mTOR dual inhibitors for anti-cancer therapy: The in vitro and in vivo biological evaluation” (Eur J Med Chem, 2021).

Data set [1] concerns the target Phosphatidylinositol 4,5-bisphosphate 3-kinase catalytic subunit alpha isoform (Homo sapiens, UniProt P42336). Put plainly: Inhibition of recombinant human PI3Kalpha using PIP2 as substrate incubated for 1 hr by kinase-glo luminescent assay. A general note: Kinase-Glo reads ATP consumption through a luciferase reaction.
The target in data set [2] is T1, Serine/threonine-protein kinase mTOR (Homo sapiens, UniProt P42345). Put plainly: Inhibition of recombinant human N-terminal FLAG-tagged mTOR (1362 to end amino acids) using ULight-4E-BP1 as substrate incubated for 1 hr by LANCE Ultra assay. (In general: In TR-FRET formats the signal depends on donor and acceptor labels being close together.)
In another data set the test system is PC-3. The data set is described as follows: Growth inhibition of human PC3 cells after 72 hrs by sulforhodamine B assay. It counts as functional. (In general: Sulforhodamine B stains cellular protein and so reports cell mass.)
In a further data set the test system is U-87 MG. The data set is described as follows: Growth inhibition of human U87MG cells after 72 hrs by sulforhodamine B assay. It counts as functional, U-87MG ATCC.
Data set [3] relates to U87. The data set is described as follows: Inhibition of PI3K in human U87MG cells assessed as suppression of phosphorylation of AKT at Ser473 residue at 25 nM after 3 hrs by Western blot analysis. Type of data set: cell-based. Summed up: (§1)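 U87MG cells seeded at 1×10^6 per well, incubated overnight at 37 °C, 5% CO₂, then treated at various concentrations for 3 h at 37 °C. Western blot for phospho-Akt (Ser473, Thr308), phospho-S6 (Ser235/236) and phospho-4E-BP1 (Thr37/46), with GAPDH as internal control. Bands quantified as mean ± SD, n = 3 biological replicates, versus untreated cells.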

Data set [4] has as its system U87. Put plainly: Inhibition of PI3K in human U87MG cells assessed as suppression of phosphorylation of AKT at Thr308 residue at 25 nM after 3 hrs by Western blot analysis. Type of data set: cell-based. Summed up: as §1
Data set [5] deals with T1, Serine/threonine-protein kinase mTOR. Put plainly: Inhibition of mTOR in human U87MG cells assessed as suppression of phosphorylation of S6 ribosomal at Ser235/236 residues at 25 nM after 3 hrs by Western blot analysis. Type of data set: cell-based. The note with it: U87. Summed up:
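U87MG cells were seeded at 1×10^6 per well and held overnight at 37 °C, 5% CO2. They were then exposed to a range of inhibitor concentrations for 3 h at 37 °C. Phospho-Akt (Ser473, Thr308), phospho-S6 (Ser235/236) and phospho-4E-BP1 (Thr37/46) were measured by Western blot with GAPDH as loading control. Bands were quantified as mean ± SD of 3 biological replicates against untreated cells.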

Data set [6] has the same target. Put plainly: Inhibition of mTOR in human U87MG cells assessed as suppression of phosphorylation of S6 ribosomal at 25 nM after 3 hrs by Western blot analysis. The note with it: U87.
Data set [7] can be described thus: MRT(0 to t) in Sprague-Dawley rat at 5 mg/kg, po. It counts as ADME, organism-based. As to conditions: in vivo. Summed up: (§2)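 Male Sprague-Dawley rats (n = 3) received a single 5 mg/kg oral gavage dose formulated as a suspension in 0.5% methylcellulose. Plasma concentration-time curves were recorded and mean PK parameters derived.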
Data set [8] is described as follows: MRT(0 to infinity) in Sprague-Dawley rat at 5 mg/kg, po. Type of data set: ADME, organism-based. The note with it: in vivo. The method in brief: as §2

Each structure is given as a SMILES string. The source made the active and inactive calls. No cut-off for these calls is given here. Some results are limits rather than exact numbers.

Phosphatidylinositol 4,5-bisphosphate 3-kinase catalytic subunit alpha isoform, sequence (P42336 whole entry, canonical isoform): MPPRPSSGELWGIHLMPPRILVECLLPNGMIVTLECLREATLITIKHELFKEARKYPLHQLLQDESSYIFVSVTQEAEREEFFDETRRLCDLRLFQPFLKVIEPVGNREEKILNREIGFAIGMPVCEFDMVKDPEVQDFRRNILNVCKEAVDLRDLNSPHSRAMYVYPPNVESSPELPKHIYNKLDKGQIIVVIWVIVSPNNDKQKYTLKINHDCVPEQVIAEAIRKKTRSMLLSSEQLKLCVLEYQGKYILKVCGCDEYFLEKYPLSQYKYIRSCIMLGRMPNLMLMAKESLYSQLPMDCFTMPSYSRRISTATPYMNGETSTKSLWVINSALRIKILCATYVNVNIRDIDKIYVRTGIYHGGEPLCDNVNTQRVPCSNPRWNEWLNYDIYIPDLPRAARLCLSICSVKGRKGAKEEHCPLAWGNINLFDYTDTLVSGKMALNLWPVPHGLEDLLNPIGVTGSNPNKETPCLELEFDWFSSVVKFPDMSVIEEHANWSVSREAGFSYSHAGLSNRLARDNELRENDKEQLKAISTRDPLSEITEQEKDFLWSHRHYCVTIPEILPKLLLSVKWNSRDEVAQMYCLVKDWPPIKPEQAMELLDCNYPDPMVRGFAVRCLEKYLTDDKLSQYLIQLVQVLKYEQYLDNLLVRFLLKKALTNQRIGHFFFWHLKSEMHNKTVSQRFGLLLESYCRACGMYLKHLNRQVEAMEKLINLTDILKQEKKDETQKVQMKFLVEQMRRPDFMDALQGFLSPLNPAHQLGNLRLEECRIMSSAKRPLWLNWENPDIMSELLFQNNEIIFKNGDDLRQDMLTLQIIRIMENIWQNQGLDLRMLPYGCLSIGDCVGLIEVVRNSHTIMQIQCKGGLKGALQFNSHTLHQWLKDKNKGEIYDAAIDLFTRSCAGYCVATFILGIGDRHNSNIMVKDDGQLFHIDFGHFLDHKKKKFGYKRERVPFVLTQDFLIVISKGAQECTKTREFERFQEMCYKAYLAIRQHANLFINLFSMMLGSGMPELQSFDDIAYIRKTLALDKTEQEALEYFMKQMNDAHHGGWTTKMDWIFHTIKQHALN

For `COc1ncc(-c2ccc3nccc(/C(C)=C/C(=O)N(C)CCO)c3c2)cc1NS(=O)(=O)c1ccc(F)cc1F`, the IC50 (usually the concentration that inhibits the measured activity by half) in data set [1] is 1.5 nM; in data set [2] it was 1.7 nM. Further, the concentration for 50% growth inhibition (GI50) (as a rule, the concentration that inhibits growth by half) in the data set with PC-3 was 290 nM; in the data set with U-87 MG, 380 nM.
In the same order, the values of `COc1ncc(-c2ccc3nccc(/C(C)=C/C(=O)N4CCOCC4)c3c2)cc1NS(=O)(=O)c1ccc(F)cc1F` are 1.1 nM, 3.3 nM, 1670 nM and 610 nM.
On to `COc1ncc(-c2ccc3nccc(/C(C)=C/C(=O)N4CCCC4)c3c2)cc1NS(=O)(=O)c1ccc(F)cc1F`, for which the results for the 50% inhibitory concentration (IC50) in [1] and in data set [2] were 1.2 nM and 2.1 nM, respectively. The GI50 is 1160 nM in the data set on PC-3 and 390 nM in the data set on U-87 MG.
On to `COc1ncc(-c2ccc3nccc(-c4ccnnc4)c3c2)cc1NS(=O)(=O)c1ccc(F)cc1F` [OMIPALISIB], for which the GI50 in the data set on PC-3 is 250 nM; in the data set with U-87 MG, 220 nM. Besides, the inhibition entry (in the data set on U87 [3]; in the data set on U87 [4]; in [5]; in data set [6]) was “Active” in each case.
As to `COc1ncc(-c2ccc3nccc(/C(C)=C/C(=O)N4CCC(O)CC4)c3c2)cc1NS(=O)(=O)c1ccc(F)cc1F`, the half-inhibitory concentration (IC50) in data set [1] was 1.4 nM; in data set [2], 6.1 nM. In addition, the GI50 in the data set on PC-3 is 1080 nM; in the data set on U-87 MG, 600 nM.
As to `COc1ncc(-c2ccc3nccc(/C=C/C(=O)N4CCN(C)CC4)c3c2)cc1NS(=O)(=O)c1ccc(F)cc1F`, the IC50 in data set [1] worked out at 1.04 nM; in data set [2], 3.2 nM. The values for the concentration for 50% growth inhibition (GI50) in the data set on PC-3 and in the data set with U-87 MG were 450 nM and 220 nM, respectively. Besides, the MRT last (commonly the average time that molecules of a dose stay in the body) in data set [7] was 1.89 h. Also, the mean residence time MRT inf – broadly, a mean duration of stay, worked out from the concentration-time curve – in data set [8] was 2.59 h.
Turning to `COc1ncc(-c2ccc3nccc(/C(C)=C\C(=O)N4CCOCC4)c3c2)cc1NS(=O)(=O)c1ccc(F)cc1F`, the IC50 in data set [1] turned out to be 23 nM; in data set [2], 141 nM. Further, the GI50 in the data set with PC-3 is 8020 nM; in the data set on U-87 MG, more than 10000 nM.
